ChEMBL document CHEMBL1136933 (J Med Chem, 2009)

Key:
[1] = molecular target: T1, Muscarinic acetylcholine receptor M1 (Rattus norvegicus) (UniProt P08482); test: Activation of rat muscarinic M1 receptor expressed in CHO cells co-expressing Gq protein assessed as potentiation of acetylcholine-induced intracellular Ca2+ mobilization at 30 uM relative to acetylcholine; format: functional, cell-based
T1 sequence (whole entry): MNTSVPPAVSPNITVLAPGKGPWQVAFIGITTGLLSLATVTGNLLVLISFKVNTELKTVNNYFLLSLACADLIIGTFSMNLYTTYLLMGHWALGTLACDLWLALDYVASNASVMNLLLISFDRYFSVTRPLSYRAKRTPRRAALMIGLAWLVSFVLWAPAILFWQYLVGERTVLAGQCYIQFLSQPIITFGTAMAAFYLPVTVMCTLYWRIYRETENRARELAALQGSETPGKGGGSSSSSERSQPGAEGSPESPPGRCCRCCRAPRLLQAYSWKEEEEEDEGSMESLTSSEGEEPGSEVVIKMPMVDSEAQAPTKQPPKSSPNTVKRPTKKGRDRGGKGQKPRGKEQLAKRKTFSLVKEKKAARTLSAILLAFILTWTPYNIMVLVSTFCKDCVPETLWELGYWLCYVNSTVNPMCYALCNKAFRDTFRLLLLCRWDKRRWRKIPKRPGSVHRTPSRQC

[2] = molecular target: T2, Muscarinic acetylcholine receptor M1 (Rattus norvegicus, UniProt P08482); test: Activation of rat muscarinic M1 receptor expressed in CHO cells co-expressing Gq protein assessed as potentiation of acetylcholine-induced intracellular Ca2+ mobilization; format: functional, cell-based
T2 sequence (P08482 whole entry): T1 sequence (whole entry)

[3] = molecular target: T3, Muscarinic acetylcholine receptor M5 (Homo sapiens) (UniProt P08912); test: Activation of human muscarinic M5 receptor expressed in CHO cells coexpressing Gq protein assessed as potentiation of acetylcholine-induced intracellular Ca2+ mobilization at 30 uM relative to acetylcholine; format: functional, cell-based
T3 sequence (whole entry): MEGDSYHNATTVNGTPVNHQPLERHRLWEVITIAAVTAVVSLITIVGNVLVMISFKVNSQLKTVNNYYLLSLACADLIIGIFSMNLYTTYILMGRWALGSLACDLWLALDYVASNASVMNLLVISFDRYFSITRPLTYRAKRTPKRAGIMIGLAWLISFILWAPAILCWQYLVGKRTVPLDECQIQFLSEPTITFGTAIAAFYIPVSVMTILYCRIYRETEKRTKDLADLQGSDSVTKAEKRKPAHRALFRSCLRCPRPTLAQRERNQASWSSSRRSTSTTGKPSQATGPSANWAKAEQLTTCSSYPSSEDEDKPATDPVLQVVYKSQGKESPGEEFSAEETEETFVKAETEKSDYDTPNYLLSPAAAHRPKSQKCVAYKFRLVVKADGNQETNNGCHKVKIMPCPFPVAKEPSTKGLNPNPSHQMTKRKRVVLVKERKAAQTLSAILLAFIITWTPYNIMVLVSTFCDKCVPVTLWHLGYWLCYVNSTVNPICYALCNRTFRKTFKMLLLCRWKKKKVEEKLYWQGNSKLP

[4] = molecular target: T4, Muscarinic acetylcholine receptor M5 (Homo sapiens, UniProt P08912); test: Activation of human muscarinic M5 receptor expressed in CHO cells coexpressing Gq protein assessed as potentiation of acetylcholine-induced intracellular Ca2+ mobilization; format: functional, cell-based
T4 sequence (P08912 whole entry): T3 sequence (whole entry)

[5] = molecular target: T5, Muscarinic acetylcholine receptor M3 (Homo sapiens, UniProt P20309); test: Activation of human muscarinic M3 receptor expressed in CHO cells coexpressing Gq protein assessed as potentiation of acetylcholine-induced intracellular Ca2+ mobilization at 30 uM relative to acetylcholine; format: functional, cell-based
Target sequence in this assay (P20309 whole entry, looked up): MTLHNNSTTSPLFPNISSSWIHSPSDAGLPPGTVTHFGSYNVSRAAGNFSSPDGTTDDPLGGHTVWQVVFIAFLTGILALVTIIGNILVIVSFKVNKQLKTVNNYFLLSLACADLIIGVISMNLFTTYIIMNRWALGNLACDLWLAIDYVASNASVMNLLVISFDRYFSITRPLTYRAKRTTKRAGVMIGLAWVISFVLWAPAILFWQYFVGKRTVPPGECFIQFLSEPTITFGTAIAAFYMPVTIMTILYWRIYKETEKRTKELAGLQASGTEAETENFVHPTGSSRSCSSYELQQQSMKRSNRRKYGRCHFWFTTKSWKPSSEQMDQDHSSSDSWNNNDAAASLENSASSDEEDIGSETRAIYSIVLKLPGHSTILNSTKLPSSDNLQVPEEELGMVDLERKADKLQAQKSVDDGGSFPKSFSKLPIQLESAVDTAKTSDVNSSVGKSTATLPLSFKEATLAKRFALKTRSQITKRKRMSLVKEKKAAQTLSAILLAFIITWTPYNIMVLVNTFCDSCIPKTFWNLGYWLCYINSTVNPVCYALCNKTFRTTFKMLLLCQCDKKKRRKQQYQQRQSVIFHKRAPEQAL

[6] = molecular target: T3, Muscarinic acetylcholine receptor M5 (Homo sapiens); test: Inhibition of [3H]NMS binding to human muscarinic M5 receptor expressed in CHO cells coexpressing Gq protein at 30 uM by scintillation counting; format: cell-based
[7] = molecular target: T6, Muscarinic acetylcholine receptor M4 (Rattus norvegicus, UniProt P08485); test: Activation of rat muscarinic M4 receptor expressed in CHO cells coexpressing chimeric Gqi5 protein assessed as potentiation of acetylcholine-induced intracellular Ca2+ mobilization; format: functional, cell-based
T6 sequence (P08485 whole entry): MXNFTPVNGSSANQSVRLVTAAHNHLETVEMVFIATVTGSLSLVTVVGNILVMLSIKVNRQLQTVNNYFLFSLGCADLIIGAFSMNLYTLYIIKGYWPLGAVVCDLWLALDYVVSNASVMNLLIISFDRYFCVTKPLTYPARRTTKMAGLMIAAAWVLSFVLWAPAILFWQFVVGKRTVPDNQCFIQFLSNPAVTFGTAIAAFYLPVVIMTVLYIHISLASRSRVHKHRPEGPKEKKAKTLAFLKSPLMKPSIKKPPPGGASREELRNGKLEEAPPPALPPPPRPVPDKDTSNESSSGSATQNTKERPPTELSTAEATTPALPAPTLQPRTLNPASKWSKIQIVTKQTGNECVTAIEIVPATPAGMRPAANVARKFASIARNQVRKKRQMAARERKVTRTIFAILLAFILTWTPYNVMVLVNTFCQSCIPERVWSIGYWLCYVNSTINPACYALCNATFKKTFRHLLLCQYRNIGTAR
Method in brief: (§1)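 Calcium flux assay. Stable CHO lines were seeded at 5 × 10^4 cells/well (M1, M3, M5) or 6 × 10^4 cells/well (Gqi5 M2, M4) and grown overnight at 37 °C, 5% CO2. Cells were loaded 1 h at 37 °C with 2 µM Fluo-4 AM. […] At least three independent determinations, each in duplicate or more.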

[8] = molecular target: T5, Muscarinic acetylcholine receptor M3; test: Activation of human muscarinic M3 receptor expressed in CHO cells coexpressing Gq protein assessed as potentiation of acetylcholine-induced intracellular Ca2+ mobilization; format: functional, cell-based; method in brief: as §1
Target sequence in this assay (P20309 whole entry): as the sequence (P20309 whole entry, looked up) above

[9] = molecular target: T7, Muscarinic acetylcholine receptor M2 (Rattus norvegicus, UniProt P10980); test: Activation of rat muscarinic M2 receptor expressed in CHO cells co-expressing chimeric Gqi5 protein assessed as potentiation of acetylcholine-induced intracellular Ca2+ mobilization; format: functional, cell-based; method in brief: as §1
T7 sequence (P10980 whole entry): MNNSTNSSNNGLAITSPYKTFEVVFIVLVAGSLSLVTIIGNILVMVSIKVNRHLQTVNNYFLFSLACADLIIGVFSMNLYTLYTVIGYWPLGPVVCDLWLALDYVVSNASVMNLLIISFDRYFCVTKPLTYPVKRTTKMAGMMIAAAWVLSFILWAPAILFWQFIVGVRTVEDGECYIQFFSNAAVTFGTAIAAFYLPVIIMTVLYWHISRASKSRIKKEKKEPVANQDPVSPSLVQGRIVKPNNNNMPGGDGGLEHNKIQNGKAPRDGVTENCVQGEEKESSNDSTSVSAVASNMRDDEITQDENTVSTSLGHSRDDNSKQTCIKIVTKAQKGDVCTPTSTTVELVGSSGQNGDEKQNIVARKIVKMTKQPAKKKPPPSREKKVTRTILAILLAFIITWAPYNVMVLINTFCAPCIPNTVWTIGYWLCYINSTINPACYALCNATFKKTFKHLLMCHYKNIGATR

[10] = molecular target: T8, Muscarinic acetylcholine receptor M2 (Rattus norvegicus) (UniProt P10980); test: Activation of rat muscarinic M2 receptor expressed in CHO cells coexpressing chimeric Gqi5 protein assessed as potentiation of acetylcholine-induced intracellular Ca2+ mobilization at 30 uM relative to acetylcholine; format: functional, cell-based
T8 sequence (whole entry): T7 sequence (P10980 whole entry)

Row | SMILES | %max [1] [%] | EC50 [2] [µM] | %max [3] [%] | EC50 [4] [µM] | %max [5] [%] | inhibition [6] [%] | EC50 ([7]; cho) | EC50 [8] [µM] | EC50 ([9]; cho) | %max [10] [%] | EC50 ([7]; read-out: EC50) [µM] | EC50 ([9]; read-out: EC50) [µM]
1 | O=C1C(=O)N(Cc2ccc(OC(F)(F)F)cc2)c2ccc(OC(F)(F)F)cc21 | 13.8 | > 30 | 58.9 | 1.86 |  |  |  |  |  |  |  | 
2 | O=C1C(=O)N(Cc2ccc(Br)cc2F)c2ccc(OC(F)(F)F)cc21 | 11.6 | > 30 | 36.4 | > 10 |  |  |  |  |  |  |  | 
3 | COc1cccc(CN2C(=O)C(=O)c3c(Cl)ccc(Cl)c32)c1 | 13.3 | > 30 | 35.1 | 7.15 |  |  |  |  |  |  |  | 
4 | O=C1C(=O)N(Cc2ccccc2C(F)(F)F)c2ccc(F)cc21 | 47.8 | 6.21 | 36.1 | 4.09 |  |  |  |  |  |  |  | 
5 | O=C1C(=O)N(Cc2ccc(C(F)(F)F)cc2)c2ccc(OC(F)(F)F)cc21 | 25.7 | 7.09 | 67.2 | 1.85 |  |  |  |  |  |  |  | 
6 | Cc1ccccc1CN1C(=O)C(=O)c2cc(OC(F)(F)F)ccc21 | 26.2 | > 30 | 60 | 3.28 |  |  |  |  |  |  |  | 
7 | O=C1C(=O)N(Cc2ccc(Br)cc2)c2ccccc21 | 82.4 | 6.04 | 74.4 | 4.08 | 65.5 | 50 | Not Active | 6.38 | Not Active |  |  | 
8 | O=C1C(=O)N(Cc2ccc(C(F)(F)F)cc2)c2c(Cl)cccc21 | 67 | 3.2 | 70.8 | 2.11 | 78 |  |  | 2.22 |  | 55 | > 10 | 2.84
9 | COc1ccc(CN2C(=O)C(=O)c3ccccc32)cc1 | 43.6 | > 10 | 29.2 | > 30 |  |  |  |  |  |  |  | 
10 | O=C1C(=O)N(Cc2ccc(C(F)(F)F)cc2)c2c(F)cccc21 | 60.9 | 5.18 | 71.1 | 3.26 |  |  |  |  |  |  |  | 
11 | COc1ccc(CN2C(=O)C(=O)c3cccc(Cl)c32)cc1 | 49.4 | 5.38 | 30.3 | 3.96 |  |  |  |  |  |  |  | 
12 | O=C1C(=O)N(Cc2ccccc2C(F)(F)F)c2c(F)cccc21 | 41.3 | > 30 | 30.9 | > 30 |  |  |  |  |  |  |  | 
13 | O=C1C(=O)N(Cc2ccccc2Cl)c2ccc(OC(F)(F)F)cc21 | 12.3 | > 30 | 51.9 | 4.07 |  |  |  |  |  |  |  | 
14 | COc1cccc(CN2C(=O)C(=O)c3cc(OC(F)(F)F)ccc32)c1 | 28.6 | > 30 | 70.1 | 1.7 |  |  |  |  |  |  |  | 
15 | O=C1C(=O)N(Cc2ccc(Br)cc2)c2c(F)cccc21 | 62.7 | 3.99 | 51.7 | 1.93 |  |  |  |  |  |  |  | 
